Measurements from ChEMBL document CHEMBL1145092, “Soft antimicrobial agents: synthesis and activity of labile environmentally friendly long chain quaternary ammonium compounds” (J Med Chem, 2003).

Key:
[1] = tested on: Pseudomonas aeruginosa; experiment: Minimum concentration required to inhibit Pseudomonas aeruginosa ATCC 27853; format: functional
How it was run: (§1)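 Broth doubling-dilution MIC in Mueller Hinton broth against ATCC quality-control strains, incubated 24 h at 37 °C in ambient air. Poorly water-soluble compounds were dissolved in minimal DMSO. Values are in µg/mL.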

[2] = tested on: Human alphaherpesvirus 1; experiment: Tested for antiviral activity against HSV-1 at a concentration of 6.25 ug/mL after 2 hr of treatment at 37 degrees C; format: functional, herpes simplex virus
How it was run: (§2)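 HSV-1 strain MacIntyre stock (10^6.5–10^7.5 TCID50/100 µL) was mixed 1:1 with twofold compound dilutions made in RPMI-1640 with 2% FBS from a 1 mg/mL HBSS stock; concentrations are final. Mixtures were held 2 h at 37 °C, then diluted 10-fold to stop. Residual titer was measured on Vero monolayers by 10-fold dilutions in quadruplicate wells, scoring CPE daily for 5 days at 37 °C and 5% CO2. Titers were calculated by Reed–Muench as log10 TCID50/0.1 mL, mean of three, against a virus-plus-medium control.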

[3] = tested on: Human alphaherpesvirus 1; experiment: Tested for antiviral activity against HSV-1 at a concentration of 12.5 ug/mL after 2 hr of treatment at 37 degrees C; format: functional, herpes simplex virus; how it was run: as §2
[4] = tested on: Human alphaherpesvirus 1; experiment: Tested for antiviral activity against HSV-1 at a concentration of 25 ug/mL after 2 hr of treatment at 37 degrees C; format: functional, herpes simplex virus; how it was run: as §2
[5] = (§3) Half life (t1/2) was determined; format: ADME
How it was run: (§4)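 Hydrolytic stability: compound from a 0.1 mg/mL ethanol stock was spiked into 10 mM phosphate buffer, pH 6, and held at 60 °C (±0.2 °C). Periodic HPLC or LC-MS/MS analysis was run, and k_obs came from linear regression of peak integration (n = 3). Selected compounds were also tested in diluted (1:4) agar at 37 °C.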

[6] = tested on: Enterococcus faecalis; experiment: Minimum concentration required to inhibit Enterococcus faecalis ATCC 29212; format: functional; how it was run: as §1
[7] = tested on: Human alphaherpesvirus 1; experiment: Tested for antiviral activity against HSV-1 at a concentration of 100 ug/mL after 2 hr of treatment at 37 degrees C; format: functional, herpes simplex virus; how it was run: as §2
[8] = tested on: Staphylococcus aureus; experiment: Minimum concentration required to inhibit Staphylococcus aureus ATCC 25923; format: functional; how it was run: as §1
[9] = tested on: Escherichia coli; experiment: Minimum concentration required to inhibit Escherichia coli ATCC 25922; format: functional; how it was run: as §1
[10] = tested on: Human alphaherpesvirus 1; experiment: Tested for antiviral activity against HSV-1 at a concentration of 50 ug/mL after 2 hr of treatment at 37 degrees C; format: functional, herpes simplex virus; how it was run: as §2
[11] = tested on: Staphylococcus aureus; experiment: Tested for antibacterial activity against Staphylococcus aureus; format: functional
[12] = as §3; format: functional; how it was run: as §4
[13] = tested on: Enterococcus faecalis; experiment: Minimum concentration required to inhibit enterococcus faecalis ATCC 29212; format: functional; how it was run: as §1

SMILES | MIC [1] | Log t1/2 [5] | MIC [6] | MIC [8] | MIC [9] | Log 1/MIC [11] | MIC [13] | MLC [1] | Log TCID50 [2] | Log TCID50 [3] | Log TCID50 [4] | MLC [6] | Log TCID50 [7] | MLC [8] | MLC [9] | Log TCID50 [10] | Log t1/2 [12]
CCCCCCCCCCCCCCCCCC(=O)OCC[n+]1ccccc1.[Br-] | 250 µg/mL | 0.9 | 8 µg/mL | 1 µg/mL | 500 µg/mL | 0 | – | 250 µg/mL | 6.9 | 6.1 | 2.9 | 8 µg/mL | 1.3 | 2 µg/mL | 500 µg/mL | 1.63 | –
CCCCCCCCCCCCCCCCOC(=O)C[n+]1ccccc1 | 6400 µg/mL | -0.9 | > 12800 µg/mL | 12800 µg/mL | 6400 µg/mL | -4.1 | – | 6400 µg/mL | – | – | – | >12800 µg/mL | – | 12800 µg/mL | 12800 µg/mL | – | –
CCCCCCCC/C=C/CCCCCCCC(=O)OCC[n+]1ccccc1.[Br-] | 250 µg/mL | 1.17 | 4 µg/mL | 8 µg/mL | 62 µg/mL | -0.9 | – | 250 µg/mL | – | – | – | 62 µg/mL | – | 16 µg/mL | 125 µg/mL | – | –
CCCCCCCCCCCCNC(=O)C[n+]1ccccc1 | 125 µg/mL | 0.92 | 4 µg/mL | 4 µg/mL | 125 µg/mL | -0.6 | – | 125 µg/mL | – | 6.57 | 5.4 | 8 µg/mL | 1.5 | 4 µg/mL | 125 µg/mL | 1.5 | –
CCCCCCOC(=O)C[n+]1ccccc1 | > 12800 µg/mL | 0.15 | > 12800 µg/mL | > 12800 µg/mL | > 12800 µg/mL | -4.1 | – | >12800 µg/mL | – | – | – | >12800 µg/mL | – | >12800 µg/mL | >12800 µg/mL | – | –
CCCCCCCCCCCCCCCC(=O)OCC[N+](CC)(CC)CC.[Br-] | 250 µg/mL | – | 8 µg/mL | 2 µg/mL | 64 µg/mL | – | – | 250 µg/mL | – | 7 | 6.33 | 16 µg/mL | 0.8 | 4 µg/mL | 64 µg/mL | 5.73 | –
CCCCCCCCCCCCCCCC(=O)NCC[n+]1ccccc1.[Cl-] | 250 µg/mL | – | 7.5 µg/mL | 2 µg/mL | 60 µg/mL | – | – | – | 6.47 | 6.07 | 2.9 | – | 0.8 | – | – | 0.9 | –
CCCCCCCCCCCC(=O)OCC[N+](CCCC)(CCCC)CCCC | 500 µg/mL | 0.27 | 4 µg/mL | 2 µg/mL | 125 µg/mL | -0.3 | – | 1000 µg/mL | 7 | 7 | 6.63 | 16 µg/mL | 0.5 | 8 µg/mL | 125 µg/mL | 6 | –

Second part, led by results:

MIC [1] | Log t1/2 [5] | MIC [6] | MIC [8] | MIC [9] | Log 1/MIC [11] | MIC [13] | SMILES | MLC [1] | Log TCID50 [2] | Log TCID50 [3] | Log TCID50 [4] | MLC [6] | Log TCID50 [7] | MLC [8] | MLC [9] | Log TCID50 [10] | Log t1/2 [12]
3200 µg/mL | – | 10 µg/mL | 50 µg/mL | 100 µg/mL | -1.51 | – | CCCCCCCCCCCC(=O)OC[n+]1ccccc1.[Cl-] | 3200 µg/mL | – | – | – | 200 µg/mL | – | 50 µg/mL | 400 µg/mL | – | 0.31
500 µg/mL | 2.36 | 1 µg/mL | < 0.25 µg/mL | 250 µg/mL | 0.6 | – | CCCCCCCCCCCCCCCC(=O)OCCC[n+]1ccccc1 | 500 µg/mL | – | – | – | 4 µg/mL | – | 1 µg/mL | 250 µg/mL | – | –
250 µg/mL | 1.1 | – | 1 µg/mL | 32 µg/mL | 0 | 8 µg/mL | CCCCCCCCCCCCCCCC(=O)OCC[n+]1ccccc1.[Br-] | 1000 µg/mL | – | – | – | 8 µg/mL | – | 1 µg/mL | 32 µg/mL | – | –
200 µg/mL | 0.33 | 2 µg/mL | < 6.25 µg/mL | 25 µg/mL | -0.9 | – | CCCCCCCCCCCC(=O)OCC[n+]1ccccc1.[Br-] | 200 µg/mL | 7.03 | 6.8 | 6.73 | 100 µg/mL | 1.63 | 50 µg/mL | 100 µg/mL | 6.73 | –
